Measurements reported in ChEMBL document CHEMBL1135761, “Discovery of further pyrrolidine trans-lactams as inhibitors of human neutrophil elastase (HNE) with potential as development candidates and the crystal structure of HNE complexed with an inhibitor (GW475151)” (J Med Chem, 2002).

Tests used:
[1] = Half life time in dog was reported in cassette dosage; type: ADME, organism-based, Canis lupus familiaris; settings: in vivo
Summary of the method: (§1)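 Dog cassette: the set of compounds was given intravenously into the femoral vein to a beagle dog at 0.2 mg/kg body weight per compound. Jugular blood was sampled from 5 min to 24 h postdose. Plasma was prepared by solid phase extraction, then analysed by HPLC with single ion monitoring MS using 0.1% formic acid in water:methanol (70:30).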

[2] = Pharmacokinetic parameter Varea in dog was reported in Cassette dosage; type: ADME, organism-based, Canis lupus familiaris; settings: in vivo, read-out: Varea; summary of the method: as §1
[3] = Pharmacokinetic parameter clearance in dog was reported in Cassette dosage; type: ADME, organism-based, Canis lupus familiaris; settings: plasma, read-out: Clp; summary of the method: as §1
[4] = Pharmacokinetic parameter Varea in dog was reported in Discrete dosage; type: ADME, organism-based, Canis lupus familiaris; settings: in vivo, read-out: Varea
[5] = Pharmacokinetic parameter clearance in dog was reported in Discrete dosage; type: ADME, organism-based, Canis lupus familiaris; settings: plasma, read-out: Clp
[6] = Half life time in dog was reported in Discrete dosage; type: ADME, organism-based, Canis lupus familiaris; settings: in vivo
[7] = Pharmacokinetic parameter Tmax was reported in rat after intravenous administration; type: ADME, organism-based; settings: in vivo
Summary of the method: (§2)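 Rats were dosed with the hydrochloride salt at 2 mg/kg intravenously and orally. Plasma pharmacokinetic parameters were derived from each route, and F was taken from the oral versus intravenous exposure. Some rat data were normalized from a 2.4 to a 2 mg/kg dose.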

Canis familiaris [8] = experiment: pharmacokinetic parameter area under the curve (AUC) was reported in dog after oral administration; type: ADME, organism-based, Canis lupus familiaris; settings: in vivo
[9] = Oral bioavailability in rat; type: ADME, organism-based; settings: in vivo; summary of the method: as §2
[10] = Oral bioavailability in dog; type: ADME, organism-based, Canis lupus familiaris; settings: in vivo
Cathepsin G = target: T1, Cathepsin G (Homo sapiens, UniProt P08311); experiment: The compound was evaluated for its inhibitory activity against cathepsin G using selectivity assay
T1 sequence (P08311 whole entry): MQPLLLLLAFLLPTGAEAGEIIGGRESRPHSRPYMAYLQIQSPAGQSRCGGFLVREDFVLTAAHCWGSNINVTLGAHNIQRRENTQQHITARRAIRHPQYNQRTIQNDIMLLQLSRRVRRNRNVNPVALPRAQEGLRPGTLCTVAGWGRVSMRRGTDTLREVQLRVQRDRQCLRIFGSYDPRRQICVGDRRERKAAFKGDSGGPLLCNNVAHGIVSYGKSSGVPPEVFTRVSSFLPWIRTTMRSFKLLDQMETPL

[11] = half life was reported in dog after intravenous administration; type: ADME, organism-based, Canis lupus familiaris; settings: in vivo
[12] = half life was reported in rat after intravenous administration; type: ADME, organism-based; settings: in vivo; summary of the method: as §2
[13] = pharmacokinetic parameter volume of distribution (Vd) was reported in dog after intravenous administration; type: ADME, organism-based, Canis lupus familiaris; settings: in vivo, read-out: Vd area
Chymotrypsinogen A = Chymotrypsinogen A (Bos taurus, UniProt P00766); experiment: The compound was evaluated for its inhibitory activity against Chymotrypsinogen using selectivity assay
Summary of the method: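 Selectivity counter-screen against chymotrypsin, run essentially per an earlier published protocol; inhibitor preincubated with enzyme for 15 min before activity read-out.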

[14] = Pharmacokinetic parameter Tmax was reported in rat after oral administration; type: ADME, organism-based; settings: in vivo; summary of the method: as §2
[15] = Pharmacokinetic parameter Tmax was reported in dog after oral administration; type: ADME, organism-based, Canis lupus familiaris; settings: in vivo
Serine protease 1 = Serine protease 1 (Homo sapiens, UniProt P07477); experiment: The compound was evaluated for its inhibitory activity against trypsin using selectivity assay
[16] = Pharmacokinetic parameter Cmax was reported after in rat oral administration; type: ADME, organism-based; design: route oral; settings: in vivo; summary of the method: as §2
[17] = pharmacokinetic parameter volume of distribution (Vd) was reported in rat after intravenous administration; type: ADME, organism-based; settings: in vivo, read-out: Vd area; summary of the method: as §2
Rattus norvegicus [18] = experiment: pharmacokinetic parameter area under the curve (AUC) was reported in rat after oral administration; type: ADME, organism-based; settings: in vivo; summary of the method: as §2
Canis familiaris [19] = experiment: pharmacokinetic parameter area under the curve (AUC) was reported in dog after intravenous administration; type: ADME, organism-based, Canis lupus familiaris; settings: in vivo
[20] = half life was reported in rat after oral administration; type: ADME, organism-based; settings: in vivo; summary of the method: as §2
[21] = Pharmacokinetic parameter Cmax was reported after in dog oral administration; type: ADME, organism-based, Canis lupus familiaris; design: route oral; settings: in vivo
[22] = half life was reported in dog after oral administration; type: ADME, organism-based, Canis lupus familiaris; settings: in vivo
Rattus norvegicus [23] = experiment: pharmacokinetic parameter area under the curve (AUC) was reported in rat after intravenous administration; type: ADME, organism-based; settings: in vivo; summary of the method: as §2
[24] = target: T2, Neutrophil elastase (Homo sapiens) (UniProt P08246)
T2 sequence (whole entry): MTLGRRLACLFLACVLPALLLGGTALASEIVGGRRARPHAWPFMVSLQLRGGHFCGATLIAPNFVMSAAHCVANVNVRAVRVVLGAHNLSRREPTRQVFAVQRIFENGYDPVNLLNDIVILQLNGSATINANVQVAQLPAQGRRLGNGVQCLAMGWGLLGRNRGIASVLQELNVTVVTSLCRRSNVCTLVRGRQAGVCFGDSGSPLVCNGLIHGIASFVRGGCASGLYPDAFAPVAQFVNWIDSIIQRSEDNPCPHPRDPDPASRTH

[25] = target: T2, Neutrophil elastase (Homo sapiens); settings: Canis lupus familiaris; Blood; 2 mg/kg
[26] = target: T2, Neutrophil elastase (Homo sapiens); settings: Canis lupus familiaris; 2 mg/kg
[27] = target: T2, Neutrophil elastase (Homo sapiens); settings: Canis lupus familiaris; Blood; 2 mg/kg; remark: listed apart in the source
[28] = Pharmacokinetic parameter Tmax was reported in dog after intravenous administration; type: ADME, organism-based, Canis lupus familiaris; settings: in vivo

Serine protease 1, sequence (P07477 whole entry): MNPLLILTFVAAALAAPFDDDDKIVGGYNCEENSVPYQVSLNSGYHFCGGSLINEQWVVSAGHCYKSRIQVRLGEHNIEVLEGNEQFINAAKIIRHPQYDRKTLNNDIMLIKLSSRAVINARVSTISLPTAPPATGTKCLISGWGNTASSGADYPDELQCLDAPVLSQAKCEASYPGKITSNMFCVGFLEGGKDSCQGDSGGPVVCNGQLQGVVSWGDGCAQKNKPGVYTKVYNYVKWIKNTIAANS

Row | half-life [1] [min] | Vd [2] [L/kg] | clearance [3] [mL/min/kg] | Vd [4] [L/kg] | clearance [5] [mL/min/kg] | half-life [6] [min] | Tmax [7] [min] | AUC (Canis familiaris [8]) [ng·h/mL] | bioavailability [9] [%] | bioavailability [10] [%] | IC50 (Cathepsin G) [µM] | half-life [11] [min] | half-life [12] [min] | Vd [13] [L/kg] | Tmax [14] [min] | Tmax [15] [min] | IC50 (Serine protease 1) [µM] | Cmax [16] [ng/mL] | Vd [17] [L/kg] | AUC (Rattus norvegicus [18]) [ng·h/mL] | SMILES | also measured
1 | 18 | 4.4 | 176 | – | – | – | – | – | – | – | – | – | – | – | – | – | – | – | – | – | CC(C)[C@@H]1C(=O)N(S(C)(=O)=O)[C@@H]2CCN(C(=O)c3ccc(CN(C)C(C)C)c(Br)c3)[C@H]21 | –
2 | 30 | 4.3 | 97 | 3.8 | 94 | 30 | – | – | – | – | – | – | – | – | – | – | – | – | – | – | CC(C)C1C(=O)N(S(C)(=O)=O)C2CCN(C(=O)c3ccc(CNC4CC4)cc3)C12 (stereo unspecified) | –
3 | 42 | 2.9 | 46 | – | – | – | – | – | – | – | – | – | – | – | – | – | – | – | – | – | CC(C)C1C(=O)N(S(C)(=O)=O)C2CCN(C(=O)c3ccc(CNC4CC4)nc3)C12 (stereo unspecified) | –
4 | – | – | – | – | – | – | 1.8 | 417 | 45 | 90 | > 100 | 108 | 48 | 3.5 | 45 | 54 | > 100 | 142 | 4.9 | 217 | CC(C)[C@@H]1C(=O)N(S(C)(=O)=O)[C@@H]2CCN(C(=O)C3CN(CC(C)(C)C)C3)[C@H]21.Cl | IC50 (Chymotrypsinogen A): 31 µM; AUC (Canis familiaris [19]): 488 ng·h/mL; half-life [20]: 72 min; Cmax [21]: 130 ng/mL; half-life [22]: 126 min; AUC (Rattus norvegicus [23]): 482 ng·h/mL; k on [24]: 6310 M⁻¹ s⁻¹; inhibition [25]: 99%; inhibition [26]: 92%
5 | – | – | – | – | – | – | 1.8 | 147 | 43 | 120 | > 100 | 24 | 18 | 1.9 | 15 | 15 | > 100 | 135 | 5 | 64 | CC(C)[C@@H]1C(=O)N(S(C)(=O)=O)[C@@H]2CCN(C(=O)c3cnc(CNC4CC4)cn3)[C@H]21.Cl | IC50 (Chymotrypsinogen A): 0.54 µM; AUC (Canis familiaris [19]): 220 ng·h/mL; half-life [20]: 24 min; Cmax [21]: 205 ng/mL; half-life [22]: 24 min; AUC (Rattus norvegicus [23]): 148 ng·h/mL; k on [24]: 252000 M⁻¹ s⁻¹; inhibition [25]: 99%; inhibition [26]: 92%
6 | – | – | – | – | – | – | 3 | 430 | 60 | 100 | > 100 | 90 | 66 | 3.5 | 30 | 42 | > 100 | 232 | 7.5 | 263 | CC(C)[C@@H]1C(=O)N(S(C)(=O)=O)[C@@H]2CCN(C(=O)/C=C/CN3CCCCC3)[C@H]21.Cl | inhibition [27]: 100%; AUC (Canis familiaris [19]): 405 ng·h/mL; half-life [20]: 48 min; Cmax [21]: 152 ng/mL; half-life [22]: 96 min; AUC (Rattus norvegicus [23]): 424 ng·h/mL; k on [24]: 6630 M⁻¹ s⁻¹; inhibition [26]: 97%
7 | 60 | 2.5 | 28 | 2.9 | 40 | 54 | – | – | – | – | – | – | – | – | – | – | – | – | – | – | CC(C)[C@@H]1C(=O)N(S(C)(=O)=O)[C@@H]2CCN(C(=O)/C=C/CNC3CC3)[C@H]21 | –
8 | 30 | 6.6 | 161 | 3.8 | 220 | 12 | – | – | – | – | – | – | – | – | – | – | – | – | – | – | CC(C)[C@@H]1C(=O)N(S(C)(=O)=O)[C@@H]2CCN(C(=O)c3ccc(CCN4CCCCC4)cc3)[C@H]21 | –
9 | 60 | 4.8 | 53 | – | – | – | – | – | – | – | – | – | – | – | – | – | – | – | – | – | CC(C)C1C(=O)N(S(C)(=O)=O)C2CCN(C(=O)c3csc(CN4CCCC4)n3)C12 (stereo unspecified) | –
10 | 120 | 3.3 | 20 | 2.7 | 19 | 108 | – | – | – | – | – | – | – | – | – | – | – | – | – | – | CC(C)C1C(=O)N(S(C)(=O)=O)C2CCN(C(=O)/C=C/CN3CCCCC3)C12 (stereo unspecified) | –
11 | – | – | – | – | – | – | 1.8 | 308 | 24 | 100 | > 100 | 60 | 24 | 3.4 | 15 | 30 | > 100 | 147 | 2.6 | 93 | CC(C)[C@@H]1C(=O)N(S(C)(=O)=O)[C@@H]2CCN(C(=O)c3coc(CN4CCCC4)n3)[C@H]21.Cl | Tmax [28]: 1.8 min; IC50 (Chymotrypsinogen A): 3 µM; AUC (Canis familiaris [19]): 286 ng·h/mL; half-life [20]: 78 min; Cmax [21]: 138 ng/mL; half-life [22]: 84 min; AUC (Rattus norvegicus [23]): 392 ng·h/mL; k on [24]: 30500 M⁻¹ s⁻¹; inhibition [25]: 100%; inhibition [26]: 100%
12 | 42 | 7.6 | 134 | 3.5 | 197 | 12 | – | – | – | – | – | – | – | – | – | – | – | – | – | – | CCCN(C)Cc1ccc(C(=O)N2CCC3C2C(C(C)C)C(=O)N3S(C)(=O)=O)cc1 (stereo unspecified) | –
